# According to ChEMBL document CHEMBL4138048, “Synthesis of substituted 2H-benzo[e]indazole-9-carboxylate as a potent antihyperglycemic agent that may act through IRS-1, Akt and GSK-3β pathways” (Medchemcomm, 2017):
# The source made the active and inactive calls. The calls are words filed in the database; no cut-off is given here.
# Tests used:
# Mus musculus [1] = experiment: Antihyperglycemic activity in db/db mouse assessed as reduction in insulin level at 30 mg/kg, po qd for 15 days; assay type: functional; set-up: scale not given: the % may be the effect or the level left
# Summary of the method: (§1)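 db/db mice given 3, 10 or 30 mg/kg orally once a day for 15 consecutive days, alongside vehicle controls. Serum triglyceride, total cholesterol, HDL-C and insulin measured, along with fasting blood glucose. Expressed as mean % change in 5 animals per group versus control.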
# Mus musculus [2] = experiment: Antihyperglycemic activity in db/db mouse assessed as reduction in triglyceride level at 30 mg/kg, po qd for 15 days; assay type: functional; set-up: scale not given: the % may be the effect or the level left; summary of the method: as §1
# Mus musculus [3] = experiment: Antihyperglycemic activity in db/db mouse assessed as increase in HDL-C level at 10 mg/kg, po qd for 15 days; assay type: functional; summary of the method: as §1
# Mus musculus [4] = experiment: Antihyperglycemic activity in db/db mouse assessed as increase in HDL-C level at 30 mg/kg, po qd for 15 days; assay type: functional; summary of the method: as §1
# Mus musculus [5] = experiment: Antihyperglycemic activity in db/db mouse assessed as improvement on glucose tolerance by measuring blood glucose AUC level at 10 mg/kg, po qd for 10 days by oral glucose tolerance test; assay type: functional
# Summary of the method: (§2)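 db/db mice dosed orally once daily for 15 consecutive days at 3, 10 or 30 mg/kg, with vehicle controls and pioglitazone at 10 mg/kg. Oral glucose tolerance tests on day 10 and day 15. Overall improvement in glucose tolerance calculated against vehicle control. Mean % change in 5 animals per group.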
# L6 [6] = experiment: Stimulation of [3H]2-deoxyglucose uptake in rat L6 cells at 10 uM incubated for 16 hrs by scintillation counting method relative to untreated control; assay type: functional
# Summary of the method: (§3)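 L6 myotubes incubated with the compound […]; insulin at 100 nM for 20 min served as the positive control. Uptake of ³H-2-deoxyglucose measured and expressed as fold stimulation relative to the control condition.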
# [7] = target: T1, Tyrosine-protein phosphatase non-receptor type 1 (Rattus norvegicus) (UniProt P20417); experiment: Inhibition of PTP1B in rat L6 cells assessed as increase in insulin-stimulated GSK3beta Ser9 phosphorylation at 10 to 25 uM pre-incubated for 16 hrs before insulin stimulation for 10 mins by Western blot method; assay type: cell-based
# T1 sequence (whole entry): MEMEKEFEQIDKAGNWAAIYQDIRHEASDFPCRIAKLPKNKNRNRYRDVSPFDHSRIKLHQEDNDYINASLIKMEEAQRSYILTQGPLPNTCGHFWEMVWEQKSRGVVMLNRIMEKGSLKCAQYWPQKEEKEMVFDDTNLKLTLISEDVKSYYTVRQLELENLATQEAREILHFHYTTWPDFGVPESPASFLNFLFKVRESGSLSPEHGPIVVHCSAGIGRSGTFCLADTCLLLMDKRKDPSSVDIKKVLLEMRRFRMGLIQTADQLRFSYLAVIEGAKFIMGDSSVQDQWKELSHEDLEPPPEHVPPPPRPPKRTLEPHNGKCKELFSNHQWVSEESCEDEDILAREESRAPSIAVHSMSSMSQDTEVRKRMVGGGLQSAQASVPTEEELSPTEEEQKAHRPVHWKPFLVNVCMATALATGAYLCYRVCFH
# Summary of the method: (§4)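 L6 myotubes treated for 16 h with the compound at the indicated concentrations, then stimulated with insulin (100 nM) for 10 min. Cells lysed and analysed by western blot. Densitometry of p-IRS-1, p-AKT and p-GSK, each relative to its total form. Compared with control and with insulin-treated control.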
# Mus musculus [8] = experiment: Antihyperglycemic activity in db/db mouse assessed as reduction in triglyceride level at 3 mg/kg, po qd for 15 days; assay type: functional; set-up: scale not given: the % may be the effect or the level left; summary of the method: as §1
# Mus musculus [9] = experiment: Antihyperglycemic activity in db/db mouse assessed as reduction in insulin level at 10 mg/kg, po qd for 15 days; assay type: functional; set-up: scale not given: the % may be the effect or the level left; summary of the method: as §1
# HepG2 = experiment: Stimulation of [3H]2-deoxyglucose uptake in human HepG2 cells at 10 uM incubated for 16 hrs by scintillation counting method; assay type: functional, cell-based
# Mus musculus [10] = experiment: Antihyperglycemic activity in db/db mouse assessed as improvement on glucose tolerance by measuring blood glucose AUC level at 10 mg/kg, po qd for 15 days by oral glucose tolerance test; assay type: functional; summary of the method: as §2
# Mus musculus [11] = experiment: Antihyperglycemic activity in db/db mouse assessed as reduction in serum insulin level at 3 to 30 mg/kg, po qd for 15 days; assay type: functional, organism-based; summary of the method: as §1
# Mus musculus [12] = experiment: Antihyperglycemic activity in db/db mouse assessed as reduction in fasting blood glucose level at 3 mg/kg, po qd for 15 days; assay type: functional; set-up: scale not given: the % may be the effect or the level left; summary of the method: as §1
# Mus musculus [13] = experiment: Antihyperglycemic activity in db/db mouse assessed as increase in HDL-C level at 3 mg/kg, po qd for 15 days; assay type: functional; summary of the method: as §1
# Mus musculus [14] = experiment: Antihyperglycemic activity in db/db mouse assessed as reduction in triglyceride level at 10 mg/kg, po qd for 15 days; assay type: functional; set-up: scale not given: the % may be the effect or the level left; summary of the method: as §1
# Mus musculus [15] = experiment: Antihyperglycemic activity in db/db mouse assessed as reduction in insulin level at 3 mg/kg, po qd for 15 days; assay type: functional; set-up: scale not given: the % may be the effect or the level left; summary of the method: as §1
# L6 [16] = experiment: Cytotoxicity in rat L6 cells assessed as reduction in cell viability at 1 to 50 uM by MTT assay; assay type: cell-based; settings: l6, 50 µM
# Mus musculus [17] = experiment: Antihyperglycemic activity in db/db mouse assessed as reduction in cholesterol level at 10 mg/kg, po qd for 15 days; assay type: functional; set-up: scale not given: the % may be the effect or the level left; summary of the method: as §1
# Mus musculus [18] = experiment: Antihyperglycemic activity in db/db mouse assessed as reduction in cholesterol level at 3 mg/kg, po qd for 15 days; assay type: functional; set-up: scale not given: the % may be the effect or the level left; summary of the method: as §1
# L6 [19] = experiment: Stimulation of [3H]2-deoxyglucose uptake in rat L6 cells at 2.5 uM incubated for 16 hrs by scintillation counting method; assay type: functional, cell-based; summary of the method: as §3
# Mus musculus [20] = experiment: Antihyperglycemic activity in db/db mouse assessed as reduction in blood glucose level at 3 to 30 mg/kg, po qd for 15 days by oral glucose tolerance test; assay type: functional, organism-based
# Summary of the method: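 Type 2 diabetic db/db mice dosed orally once a day for 15 days at 3, 10 or 30 mg/kg, with pioglitazone at 10 mg/kg as standard. Blood glucose measured daily and profile compared with vehicle-treated animals. Mean % change in 5 animals per group.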
# Mus musculus [21] = experiment: Antihyperglycemic activity in db/db mouse assessed as reduction in fasting blood glucose level at 30 mg/kg, po qd for 15 days; assay type: functional; set-up: scale not given: the % may be the effect or the level left; summary of the method: as §1
# Mus musculus [22] = experiment: Toxicity in db/db mouse assessed as effect on food intake level at 3 to 30 mg/kg, po qd for 15 days by oral glucose tolerance test; assay type: organism-based; settings: in vivo, 360 h
# Rattus norvegicus = experiment: Antihyperglycemic activity in albino Wistar rat assessed as reduction in blodd glucose level at 100 mg/kg, po dosed 30 mins before sucrose load and measured 30 to 120 mins post sucrose injection by glucometry; assay type: functional, organism-based
# Summary of the method: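 Normal albino rats given an oral sucrose load, with a single oral dose of 100 mg/kg b.wt. Blood glucose profile followed after the load, and glucose AUC taken over 0–2 h. Percent inhibition of the postprandial rise in blood glucose calculated against control. Mean % change in 5 animals per group.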
# [23] = target: T1, Tyrosine-protein phosphatase non-receptor type 1 (Rattus norvegicus); experiment: Inhibition of PTP1B in rat L6 cells assessed as increase in insulin-stimulated IRS1 tyrosine phosphorylation pre-incubated for 16 hrs before insulin stimulation for 10 mins by Western blot method; assay type: cell-based; summary of the method: as §4
# Mus musculus [24] = experiment: Antihyperglycemic activity in db/db mouse assessed as improvement on glucose tolerance by measuring blood glucose AUC level at 3 to 30 mg/kg, po qd for 15 days by oral glucose tolerance test; assay type: functional, organism-based; summary of the method: as §2
smiles,measurement,setting,value
COC(=O)c1c(SC)cc(-c2ccc(C)cc2)c2c1-c1cn(-c3ccccc3)nc1CC2,Activity,Mus musculus [1],30.5%
same,Activity,Mus musculus [2],18.2%
same,Activity,Mus musculus [3],10.9%
same,Activity,Mus musculus [4],20.5%
same,Activity,Mus musculus [5],13.9%
same,fold change (FC),L6 [6],2
same,inhibition,[7],Active
same,Activity,Mus musculus [8],8.98%
same,Activity,Mus musculus [9],17.7%
same,Activity,HepG2,Active
same,Activity,Mus musculus [10],20.1%
same,Activity,Mus musculus [11],Dose-dependent effect
same,Activity,Mus musculus [12],10.1%
same,Activity,Mus musculus [13],6.27%
same,Activity,Mus musculus [14],13.2%
same,Activity,Mus musculus [15],6.57%
same,Activity,L6 [16],Non-Toxic
same,Activity,Mus musculus [17],15.3%
same,Activity,Mus musculus [18],11.5%
same,Activity,L6 [19],Active
same,Activity,Mus musculus [20],Dose-dependent effect
same,Activity,Mus musculus [21],31.9%
same,Activity,Mus musculus [22],Non-Toxic
same,Activity,Rattus norvegicus,Active
same,inhibition,[23],Dose-dependent effect
same,Activity,Mus musculus [24],Dose-dependent effect
